Measurements from different studies.
pKi: −log10 of the molar value.
Hypoxanthine-guanine-xanthine phosphoribosyltransferase: Hypoxanthine-guanine-xanthine phosphoribosyltransferase (Plasmodium falciparum, UniProt P20035)
CYP1B1: Cytochrome P450 1B1 (CYP1B1, Homo sapiens, UniProt Q16678)
SLC10A2: Ileal sodium/bile acid cotransporter (SLC10A2, Homo sapiens, UniProt Q12908)
HRH3: Histamine H3 receptor (HRH3, Homo sapiens, UniProt Q9Y5N1)
WDR5: WD repeat-containing protein 5 (WDR5, Homo sapiens, UniProt P61964)
DRD5: D(1B) dopamine receptor (DRD5, Homo sapiens, UniProt P21918)
PDEB1: Class 1 phosphodiesterase PDEB1 (PDEB1, Trypanosoma brucei, UniProt Q8WQX9)

SMILES | target | test | conditions | pKi
NS(=O)(=O)NC[C@@H](CO)NCc1c[nH]c2c(O)ncnc12 | Hypoxanthine-guanine-xanthine phosphoribosyltransferase | enzyme activity, inhibitor | pH 7.4 | < 4.70
C#Cc1ccc2cc(-c3ccccc3)c(=O)oc2c1 | CYP1B1 | enzyme activity, inhibitor, fluorescence | 6 min, pH 7.6 | 5.76
O=C1N[C@@H]([C@@H](CO)NCc2c[nH]c3c(O)ncnc23)CO1 | Hypoxanthine-guanine-xanthine phosphoribosyltransferase | enzyme activity, inhibitor | pH 7.4 | < 4.70
NS(=O)(=O)c1cc2c(cc1Cl)NCNS2(=O)=O | SLC10A2 | transporter uptake, inhibitor | – | 2.69
C#Cc1ccc2oc(-c3ccccc3)cc(=O)c2c1 | CYP1B1 | enzyme activity, inhibitor, fluorescence | 6 min, pH 7.6 | 6.27
NS(=O)(=O)c1cc(C2(O)NC(=O)c3ccccc32)ccc1Cl (stereo not drawn) | SLC10A2 | transporter uptake, inhibitor | – | 3.15
CN1CCN(CCCOc2ccc(Nc3nccc(NCc4ccccc4)n3)cc2)CC1 | HRH3 | ligand displacement, radioligand | cell membranes | 6.42
Cc1nc(F)ccc1-c1cc(Cn2ccn(C)c2=N)cc(C(=O)NCc2ccc(Cl)c(Cl)c2)c1 | WDR5 | ligand displacement, FP | – | > 12.00
CNC(=C[N+](=O)[O-])NCCSCc1ccc(CN(C)C)o1 | SLC10A2 | transporter uptake, inhibitor | – | 3.05
CN(C)c1ccc(/C=C/C=C2\CCc3ccc(OCc4ccc(OCCCN5CCCCC5)cc4)cc3C2=O)cc1 | HRH3 | ligand displacement, radioligand | cell membranes | 7.06
CCCCCCCC/C=C\CCCCCCCC(=O)NC(CO)(CO)CO | DRD5 | ligand displacement, radioligand | – | < 5.00
COc1ccc([C@@H]2Sc3ccccc3N(CCN(C)C)C(=O)[C@@H]2OC(C)=O)cc1 | SLC10A2 | transporter uptake, inhibitor | – | 3.68
c1cc2c(cc1OCCCCCN1CCCCCC1)CCC2 | HRH3 | ligand displacement, radioligand | cell membranes | 7.19
C#Cc1ccc(-c2cc(=O)c3ccccc3o2)cc1 | CYP1B1 | enzyme activity, inhibitor, fluorescence | 6 min, pH 7.6 | 6.89
CCCc1ccc(OCCCCCN2CCCCC2)cc1 | HRH3 | ligand displacement, radioligand | cell membranes | 7.32
C=C[C@H]1C[N@@]2CC[C@H]1C[C@H]2[C@H](O)c1ccnc2ccc(OC)cc12 | SLC10A2 | transporter uptake, inhibitor | – | 3.65
CN(C)c1ccc(/C=C2\CCc3ccc(OCCCN4CCCCC4)cc3C2=O)cc1 | HRH3 | ligand displacement, radioligand | cell membranes | 6.83
Cc1nc(F)ccc1-c1cc(C(=O)NCc2ccc(Cl)c(Cl)c2)ccc1Cn1ccn(C)c1=N | WDR5 | ligand displacement, TR-FRET | – | < 7.48
COc1ccccc1N1CCN(CCCCN2CCc3ccccc3C2=O)CC1 | DRD5 | ligand displacement, radioligand | – | 5.16
O=C(NCc1cc(Cl)cc(Cl)c1)c1cccc(Cn2ccnc2)c1 | WDR5 | ligand displacement, FP | – | 6.17

SMILES | target | test | conditions | pKi
O=C1c2ccccc2CCN1CCCCN1CCN(c2ccccn2)CC1 | DRD5 | ligand displacement, radioligand | – | 5.03
O=C1CN(CC[C@@H](CO)NCc2c[nH]c3c(O)nc(O)nc23)S(=O)(=O)N1 | Hypoxanthine-guanine-xanthine phosphoribosyltransferase | enzyme activity, inhibitor | pH 7.4 | < 4.70
CC(C)(C#N)c1cc(Cn2cncn2)cc(C(C)(C)C#N)c1 | SLC10A2 | transporter uptake, inhibitor | – | 3.40
CN(C)c1ccc(/C=C2\CCc3cc(OCc4ccc(OCCCN5CCCCC5)cc4)ccc3C2=O)cc1 | HRH3 | ligand displacement, radioligand | cell membranes | 7.39
OC[C@@]12C[C@@H]1[C@@H](n1cnc3c(NC(C4CCCC4)C4CCCC4)nc(Cl)cc31)[C@H](O)[C@@H]2O | DRD5 | cell-free assay, radioligand | – | 5.29
CN(C(=O)[C@@H]1Cc2ccccc2CN1C(=O)Cc1ccc(Cl)cc1)c1ccc(N2CCCCC2=O)cc1 | Coagulation factor X (F10, Homo sapiens, UniProt P00742) | enzyme activity, inhibitor, absorbance | – | 6.19
CCCCN1CCC(COC(=O)c2ccc(N)c(OCF)c2)CC1 | Beta-2 adrenergic receptor (ADRB2, Homo sapiens, UniProt P07550) | cell-free assay, radioligand | – | < 5.00
COc1cc(O)c(CC=C(C)C)c(O)c1C(=O)/C=C/c1ccc(O)cc1 | CYP1B1 | enzyme activity, inhibitor, fluorescence | 15 min, pH 7.4 | 6.77
CN(C)c1ccc(/C=C2\CCc3cc(OCCCN4CCCCC4)ccc3C2=O)cc1 | HRH3 | ligand displacement, radioligand | cell membranes | 7.15
COc1cc(CNC(=O)c2cccc(CNC3=NCCN3)c2F)cc(OC)c1 | WDR5 | ligand displacement, TR-FRET | – | < 7.48
CC(=O)S[C@@H]1CC2=CC(=O)CC[C@]2(C)[C@H]2CC[C@@]3(C)[C@@H](CC[C@@]34CCC(=O)O4)[C@H]12 | SLC10A2 | transporter uptake, inhibitor | – | 3.96
O=C1CN(C[C@@H](CO)NCc2c[nH]c3c(O)nc(O)nc23)S(=O)(=O)N1 | Hypoxanthine-guanine-xanthine phosphoribosyltransferase | enzyme activity, inhibitor | pH 7.4 | < 4.70
C#Cc1ccccc1-c1cc(=O)c2ccccc2o1 | CYP1B1 | enzyme activity, inhibitor, fluorescence | 6 min, pH 7.6 | 6.21
COc1ccc(C2=NN(C3CCCCCC3)C(=O)C3CC=CCC23)cc1-c1ccc(C(=O)N2CC[C@@H](O)C2)cc1 (mixture of isomers) | PDEB1 | enzyme activity, inhibitor | – | 6.60
CCOC(=O)C1=C(C)NC(C)=C(C(=O)OC)C1c1cccc(Cl)c1Cl (stereo not drawn) | SLC10A2 | transporter uptake, inhibitor | – | 4.30
NS(=O)(=O)NC[C@@H](CO)NCc1c[nH]c2c(O)nc(O)nc12 | Hypoxanthine-guanine-xanthine phosphoribosyltransferase | enzyme activity, inhibitor | pH 7.4 | < 4.70
COc1ccc(C2=NN(C3CCCCCC3)C(=O)C3CC=CCC23)cc1-c1ccc(C(=O)N2CCC[C@@H]2C(N)=O)cc1 (mixture of isomers) | PDEB1 | enzyme activity, inhibitor | – | 6.30
O=C1CCCc2cc(OCc3ccc(OCCCN4CCCCC4)cc3)ccc21 | HRH3 | ligand displacement, radioligand | cell membranes | 7.72
CCCc1ccc(OCCCCCN2CCCCCC2)cc1 | HRH3 | ligand displacement, radioligand | cell membranes | 7.25
